The values below come from PubChem BioAssay.

The source made the active and inactive calls.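 Rule for the calls, unless noted: active = mean duplicate potentiation above the buffer control mean plus 5 SD of buffer wells; inactive = the rest.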

Experiment [1] is described as follows: nonspecific flux increase, KCNQ1-free cells – parental CHO cells, counter-screen for KCNQ1 potentiator project (AID 493006;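 active = duplicate-averaged activation above buffer control mean plus 5 SD of those controls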). As to conditions: parental CHO-K1 cells, FluxOR thallium flux, at 10 µM; active compounds read high. In outline: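 Assay system: Untransfected host CHO-K1 cells with FluxOR thallium dye | Probe or stimulus: Potassium/thallium depolarization pulse | Schedule: Overnight 37 °C plating, 90 min RT dye, 20 min compound | Detection: Kinetic thallium-flux fluorescence | Read-out: Max-minus-min fluorescence over baseline, percent of buffer-to-R-L3 span | Benchmarks: Low control buffer, high control R-L3 activator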
(Counterscreens check selectivity or assay interference.)

Experiment [2] concerns the target Potassium voltage-gated channel subfamily KQT member 1 (Homo sapiens) (UniProt P51787). Description: enhancement of KCNQ1 channel thallium flux – FluxOR thallium flux, CHO cells, duplicates, confirmation (AID 493007;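 active = potentiation averaged over duplicate wells exceeding buffer-only control mean by more than 3 SD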;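 for outcome: cells depolarized by a potassium plus thallium sulfate stimulus after compound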). As to conditions: KCNQ1 cell line, FluxOR thallium flux fluorescence, at 10 µM; active compounds read high, % of reference activator effect, buffer zero. In short, it runs like this:
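Material: KCNQ1-expressing CHO cell line; Incubation: FluxOR dye loading 90 min, compound exposure 20 min, room temperature; Detection: FluxOR Tl+ flux fluorescence, 10 s baseline plus 110 s recording; Read-out: percent activation between buffer and R-L3 responses; Control set: buffer-only wells as 0% and R-L3 activator as 100%; Replication: duplicate wells per compound.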

Experiment [3] addresses Potassium voltage-gated channel subfamily KQT member 2 (Rattus norvegicus) (UniProt O88943). Description: KCNQ2 thallium flux enhancement – KCNQ2-CHO-K1 cells, selectivity assay for KCNQ1 potentiator project (AID 493009).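 Note: assay conditions were tuned for KCNQ1 rather than KCNQ2 modulators.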 The following applies: FluxOR thallium flux fluorescence, at 10 µM; active compounds read high, scaled: buffer 0, activator control 100.
The target in experiment [4] is Potassium voltage-gated channel subfamily KQT member 1 (Homo sapiens) (UniProt P51787). Description: KCNQ1 activators by electrophysiology – IonWorks patch clamp, KCNQ1-CHO cells, orthogonal assay for KCNQ1 potentiator project, confirmation (AID 493184;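 active = current rise at least 3 SD above the untreated control mean in each of two repeat wells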). As to conditions: automated patch clamp current, at 10 µM; active compounds read high. In short, it runs like this: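 assay system = KCNQ1-expressing CHO cells | medium = external bath solution at pH 7.4 | probe or stimulus = 2,000 ms depolarization, -90 to +40 mV | compound dosing = 10 µM final, single point | measured by = automated voltage clamp, amphotericin B perforated patch | measure = percent current increase versus pre-compound level | replication = duplicates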
In general terms: Patch clamp records ionic current or voltage across a cell membrane.

Sequence of Potassium voltage-gated channel subfamily KQT member 1 (Homo sapiens) (P51787 whole entry, looked up): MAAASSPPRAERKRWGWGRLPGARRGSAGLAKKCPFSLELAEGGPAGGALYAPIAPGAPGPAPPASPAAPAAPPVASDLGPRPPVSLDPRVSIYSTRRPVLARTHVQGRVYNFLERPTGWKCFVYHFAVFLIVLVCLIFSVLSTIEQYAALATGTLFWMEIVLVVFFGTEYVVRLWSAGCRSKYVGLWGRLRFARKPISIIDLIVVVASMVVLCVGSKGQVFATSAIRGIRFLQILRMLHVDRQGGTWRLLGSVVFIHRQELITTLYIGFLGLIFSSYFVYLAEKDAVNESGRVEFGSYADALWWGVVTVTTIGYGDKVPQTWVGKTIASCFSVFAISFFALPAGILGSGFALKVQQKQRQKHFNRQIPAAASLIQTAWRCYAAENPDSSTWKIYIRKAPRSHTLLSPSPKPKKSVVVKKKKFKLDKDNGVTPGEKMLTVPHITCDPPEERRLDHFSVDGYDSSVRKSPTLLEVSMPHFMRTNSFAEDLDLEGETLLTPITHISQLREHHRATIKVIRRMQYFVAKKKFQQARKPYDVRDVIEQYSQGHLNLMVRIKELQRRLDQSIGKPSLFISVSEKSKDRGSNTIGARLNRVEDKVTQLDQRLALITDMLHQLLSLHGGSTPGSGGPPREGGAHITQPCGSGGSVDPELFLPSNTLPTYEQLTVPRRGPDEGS
Sequence of Potassium voltage-gated channel subfamily KQT member 2 (Rattus norvegicus) (O88943 whole entry, looked up): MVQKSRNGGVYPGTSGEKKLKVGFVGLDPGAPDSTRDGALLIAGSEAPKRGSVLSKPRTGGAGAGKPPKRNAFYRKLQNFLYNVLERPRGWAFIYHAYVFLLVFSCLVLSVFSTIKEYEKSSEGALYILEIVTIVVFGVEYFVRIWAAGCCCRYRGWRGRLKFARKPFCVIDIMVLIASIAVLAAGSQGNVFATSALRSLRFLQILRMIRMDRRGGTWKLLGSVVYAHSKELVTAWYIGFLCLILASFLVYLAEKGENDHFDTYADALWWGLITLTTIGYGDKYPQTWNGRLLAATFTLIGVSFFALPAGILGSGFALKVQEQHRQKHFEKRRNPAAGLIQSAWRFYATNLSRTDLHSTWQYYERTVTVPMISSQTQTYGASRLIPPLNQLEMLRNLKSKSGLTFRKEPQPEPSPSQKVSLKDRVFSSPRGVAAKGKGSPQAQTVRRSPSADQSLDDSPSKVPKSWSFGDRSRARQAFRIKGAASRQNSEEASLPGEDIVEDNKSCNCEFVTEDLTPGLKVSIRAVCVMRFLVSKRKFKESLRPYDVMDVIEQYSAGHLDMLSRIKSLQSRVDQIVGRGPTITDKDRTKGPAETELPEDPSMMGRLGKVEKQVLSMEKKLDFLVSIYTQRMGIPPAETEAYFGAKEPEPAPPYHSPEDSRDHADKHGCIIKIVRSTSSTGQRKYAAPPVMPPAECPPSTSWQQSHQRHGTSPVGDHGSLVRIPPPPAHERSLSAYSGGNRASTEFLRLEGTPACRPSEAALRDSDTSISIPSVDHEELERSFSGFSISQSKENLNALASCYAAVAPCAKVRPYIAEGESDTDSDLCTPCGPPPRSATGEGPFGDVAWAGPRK

Turning to `O=C(NCc1cccc(Cl)c1)c1cccc(OC2CCN(C(=O)C3CC3)CC2)c1`, the result in experiment [1], in experiment [2], in experiment [3] and in experiment [4] was inactive.

As to `CCOC(=O)Cc1cc(=O)n2[nH]c(C)c(-c3ccc(Cl)cc3)c2n1`, the result in experiment [1], in experiment [2], in experiment [3] and in experiment [4] was inactive.

With `CC(CCc1ccccc1)NC(=O)c1ccccc1C(=O)O` (stereo not given), the result in experiment [1], in experiment [2], in experiment [3] and in experiment [4] was inactive.

Consider `CCCCCCCN1N=C(C)C(C(=O)c2ccccc2)C1=O` (stereo not given), for which the outcome in experiment [1], in experiment [2], in experiment [3] and in experiment [4] was inactive.

In the case of `O=[N+]([O-])c1ccc(Nc2ccc(Cl)cc2)nc1`, the result in experiment [1], in experiment [2] and in experiment [4] was inactive. Also, the potentiation in experiment [3] was 166% (active).

`COc1cccc(OC)c1OCCOCCN1CCN(C)CC1`: the result in experiment [1], in experiment [2], in experiment [3] and in experiment [4] was inactive.

Regarding `CC1CCCCN1S(=O)(=O)c1ccc(S(=O)(=O)N(CC(=O)Nc2ccccc2)Cc2cccs2)cc1` (stereo not given), the outcome in experiment [1], in experiment [2], in experiment [3] and in experiment [4] was inactive.

With `Cc1ccc(S(=O)(=O)n2cccc2CO)cc1`, the result in experiment [1], in experiment [2], in experiment [3] and in experiment [4] was inactive.

As for `Cc1ccc(-c2csc3ncnc(SCc4ccc(C(=O)O)cc4)c23)cc1`, the activation in experiment [1] was 197% (active). Also, the potentiation in experiment [2] is 36.5% (active); in experiment [3], 175% (active). Moreover, the outcome in experiment [4] was inactive.

As to `O=C(COC(=O)c1cc(S(=O)(=O)N2CCOCC2)ccc1O)NCCc1ccccc1`, the result in experiment [1], in experiment [2], in experiment [3] and in experiment [4] was inactive.

`CCC(=O)Nc1cc(-c2nn3c(C)nnc3s2)ccc1C`: the outcome in experiment [1], in experiment [2], in experiment [3] and in experiment [4] was inactive.

As for `O=C1CN(C(=O)CSc2nc3cc(Cl)ccc3c(=O)n2Cc2ccccc2)c2ccccc2N1`, the result in experiment [1], in experiment [3] and in experiment [4] was inactive. For the same compound, the potentiation in experiment [2] is 22.5% (active).

Take `Cc1cc(Cl)ccc1OCC(=O)NNC(=O)C1CCCO1` (stereo not given): the result in experiment [1], in experiment [2], in experiment [3] and in experiment [4] was inactive.

Regarding `Cc1cc([N+](=O)[O-])ccc1-c1ccc(C2Nc3ccccc3C(=O)N2O)o1` (stereo not given), the activation in experiment [1] is 174% (active). Also, the potentiation in experiment [2] was 18.5% (active); in experiment [3], 158% (active). For the same compound, the result in experiment [4] was inactive.

As for `O=C(Nc1nccs1)c1ccc(-c2ccc(F)c(Cl)c2)o1`, the outcome in experiment [1], in experiment [2], in experiment [3] and in experiment [4] was inactive.

`CCCCn1c(SCC(=O)/C(C#N)=C(\C)N)nc2ccccc2c1=O`: the result in experiment [1], in experiment [2], in experiment [3] and in experiment [4] was inactive.

In the case of `CC1SCC(=NOCc2c(Cl)cccc2Cl)CS1` (stereo not given), the outcome in experiment [1], in experiment [2], in experiment [3] and in experiment [4] was inactive.

As for `CCn1c(SCC(N)=O)nc2sc3c(c2c1=O)CCCC3`, the activation in experiment [1] is 153% (active). Further, the potentiation in experiment [2] is 34% (active); in experiment [3] it was 147% (active). For the same compound, in experiment [4], the result was inactive.

For `N=c1ncn(Cc2ccccc2)c2nc(SCCOc3ccccc3)[nH]c12`, the result in experiment [1], in experiment [2], in experiment [3] and in experiment [4] was inactive.

With `Cc1ccc2cc(CN(C(=O)c3ccco3)c3ccccc3C)c(=O)[nH]c2c1`, the result in experiment [1], in experiment [2], in experiment [3] and in experiment [4] was inactive.

Regarding `COc1ccc(Cl)cc1N(C)C(=O)CCNC(=O)Cn1cnc2ccccc2c1=O`, the outcome in experiment [1] and in experiment [4] was inactive. The potentiation in experiment [2] is 22.5% (active); in experiment [3], 157% (active).

Consider `COc1ccc(-c2nc(CS(=O)CC(=O)NC3CCCC3)c(C)o2)cc1OC` (stereo not given), for which the activation in experiment [1] is 168% (active). Moreover, the potentiation in experiment [2] was 85% (active); in experiment [3], 244% (active). Moreover, the result in experiment [4] was inactive.

As to `O=c1c(O)c(-c2cccs2)oc2ccc(Cl)cc12`, in experiment [1], the activation is 570% (active). Besides, the potentiation in experiment [2] was 128% (active); in experiment [3], 553% (active). Moreover, the outcome in experiment [4] was inactive.

Take `O=C(NCc1ccco1)c1ccc(=O)oc1`: the result in experiment [1], in experiment [2], in experiment [3] and in experiment [4] was inactive.

For `CCNC(=S)N=Nc1c(O)n(Cc2ccc(Cl)cc2)c2ccccc12`, the result in experiment [1] and in experiment [4] was inactive. Also, the potentiation in experiment [2] was 37% (active); in experiment [3], 172% (active).

Take `O=c1c2ccccc2[nH]c(=S)n1CCC1=CCCCC1`: in experiment [1], the activation was 212% (active). The potentiation in experiment [2] was 46% (active); in experiment [3], 196% (active). Besides, the outcome in experiment [4] was inactive.

For the compound `CCc1ccc2[nH]c(C(=O)Nc3ccc(F)cc3Br)cc2c1`, the outcome in experiment [1], in experiment [2], in experiment [3] and in experiment [4] was inactive.

Consider `Cc1c(N2C(=O)/C(=C\c3ccccc3O)SC2=S)c(=O)n(-c2ccccc2)n1C`, for which the activation in experiment [1] is 398% (active). For the same compound, the potentiation in experiment [2] was 200% (active); in experiment [3] it was 392% (active). In addition, the result in experiment [4] was inactive.

Consider `CC(C)CC(=O)NC(=S)Nc1nc(-c2cccc3ccccc23)cs1`, for which the outcome in experiment [1] and in experiment [4] was inactive. For the same compound, the values for the potentiation in experiment [2] and in experiment [3] were 60% (active) and 156% (active), respectively.

Take `Cc1ccc(Cl)cc1NC(=S)N/N=C/c1cccc2ccccc12`: the outcome in experiment [1], in experiment [3] and in experiment [4] was inactive. In addition, the potentiation in experiment [2] is 32% (active).
